Results from article PMC12120116 (Scientific Reports, 2025).
Where “and” joins values, the source holds several entries; their conditions need not be identical. Equal values may be shown once. Entries after “also recorded” stand apart in the source; their conditions may differ.

Assays:
[1] = system: MCF-7 cell line; conditions: cited from earlier work
[2] = system: A. franciscana larvae; test: Pathway enrichment analysis; type: in vivo, Artemia franciscana; conditions: sublethal concentrations (LC10 at 48 h)
[3] = rodent models; cited from earlier work
[4] = system: A. franciscana larvae; test: ChemRICH chemical similarity enrichment analysis of deregulated metabolites; type: in vivo, Artemia franciscana
[5] = system: Artemia franciscana larvae; test: Acute toxicity assay; type: in vivo; conditions: for Mortality %: corrected, mean ± SEM; for LC1 (20% of the LC10): 20% of the LC10 at 24 h, sublethal concentration used for metabolomics; for LC10 (lethal concentration 10%): probit regression
[6] = Acute toxicity assay; type: in vivo, Artemia franciscana; conditions: Artemia franciscana, in vivo, pH 8.5
[7] = system: rodent models; conditions: cited from earlier work
[8] = system: A. franciscana larvae; test: Untargeted LC-MS/MS metabolomics of larvae at sublethal concentrations; type: in vivo, Artemia franciscana
[9] = system: Artemia franciscana larvae; test: Teratogenic effect; type: in vivo; conditions: for Body length: mean ± SEM
Outline: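 Larvae came from cysts hatched 24 h in aerated ASW (pH ≅ 8.5, 28 °C). Thirty larvae were incubated in 1 mL of test-compound dilution (from DMSO stock, 0.17% DMSO, sonicated) at 25–26.5 °C for 24 h and 48 h. Ten larvae per tube had eye-to-tail length measured from images. A linear mixed-effects model (experiment as random effect) compared each treatment with time-matched ASW + 0.17% DMSO vehicle, with Dunnett adjustment.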

[10] = system: A. salina; conditions: 2500 mg/L (15 mM); ref 10 (Lestari et al. 2017); cited from earlier work
[11] = LC1 and LC10, 24 and 48 h, vs vehicle control

For `CCCC(CCC)C(=O)Nc1ccccc1O` [HO-AAVPA, N-(2-hydroxyphenyl)-2-propylpentanamide], the IC50 [1] is listed as 0.476 mM, the “Major deregulated / most impacted metabolic pathways” value [2] is listed as “sphingolipid and glycerophospholipid metabolism; also recorded: glycerophospholipid and sphingolipid metabolism” and the “Bioavailability compared to VPA” value [3] is listed as “higher bioavailability”. The “Triacylglycerides cluster, abundance of metabolites” value ([4]; LC1, 24 h) was “decreased”, the “Triacylglycerides cluster, abundance of metabolites” value ([4]; LC10, 24 h) was “increased” and the “Glycerophosphocholines and glycerophosphoethanolamines clusters” value ([4]; both concentrations, 48 h) was “mixed changes”. For the same molecule, the Malonyl carnitine ([4]; fatty acid esters, LC1 and LC10, 24 and 48 h) was “most sustained alterations”, the Mortality % ([5]; 0.18 mM (42.36 mg/L), 24 h) was 1.03 ± 1.15% and the Mortality % ([5]; 0.18 mM (42.36 mg/L), 48 h) was 16.96 ± 6.69%. The Mortality % ([5]; 0.32 mM (75.31 mg/L), 24 h) was 10.41 ± 5.92%, the Mortality % ([5]; 0.32 mM (75.31 mg/L), 48 h) was 30.34 ± 15.25% and the Mortality % ([5]; 0.56 mM (131.78 mg/L), 24 h) was 60.16 ± 18.53 %. The Mortality % ([5]; 0.56 mM (131.78 mg/L), 48 h) was 77.3 ± 13.49 %, the Mortality % ([5]; 1.00 mM (235.33 mg/L), 24 h) was 97.81 ± 1.1 % and the Mortality % ([5]; 1.00 mM (235.33 mg/L), 48 h) was 100 ± 0 %. The “LC1 (20% of the LC10)” value [5] was 0.04 mM, the “LC10 (lethal concentration 10%)” value ([5]; 48 h) was 0.13 mM and 29.49 mg/L and the “Toxicity compared to VPA” value ([5]; acute toxicity, 24 and 48 h) was “high toxicity; also recorded: higher toxic effects”. For the same molecule, the LC50 at 24 h [6] was 450 µM and 106 µg/mL, the LC50 at 48 h [6] was 320 µM and 75.8 µg/mL and the “Toxicity compared to VPA” value [7] was “lower toxicity”. The “Abundance of L-glutamine, L-asparagine, dihydrothymine and dihydrouracil” value [8, 11] was “did not produce any significant impact”, the “Abundance of L-serine and isobutyryl-L-carnitine” value [8, 11] was “did not produce any significant impact” and the “Oxysterols (3beta,7alpha-dihydroxy-5-cholestenoate, 3b-hydroxy-5-cholenoic acid, 7-ketodeoxycholic acid, 4alpha-carboxy-5alpha-cholesta-8-en-3beta-ol)” value ([8]; LC10) was “increased”. The “Abundance of some triacylglycerides (TG)” value ([8]; both concentrations, only at 24 h) was “downregulated”, the “Abundance of 7E,9E,11-Dodecatrienyl acetate” value ([8]; most notable change, vs vehicle control) was “downregulation” and the “Abundance of mintsulfide, 3beta,7alpha-Dihydroxy-5-cholestenoate and 4alpha-Carboxy-5alpha-cholesta-8-en-3beta-ol” value ([8]; vs vehicle control) was “raised the abundance”. For the same molecule, the Body length ([9]; 0.10 mM (23.53 mg/L), 24 h) was 0.79 ± 0.011, the Body length ([9]; 0.10 mM (23.53 mg/L), 48 h) was 0.82 ± 0.014 and the Body length ([9]; 0.18 mM (42.36 mg/L), 24 h) was 0.77 ± 0.007. The Body length ([9]; 0.18 mM (42.36 mg/L), 48 h) was 0.78 ± 0.015, the Body length ([9]; 0.32 mM (75.31 mg/L), 24 h) was 0.76 ± 0.01 and the Body length ([9]; 0.32 mM (75.31 mg/L), 48 h) was 0.83 ± 0.011. The Body length ([9]; 0.56 mM (131.78 mg/L), 24 h) was 0.7 ± 0.014, the Body length ([9]; 0.56 mM (131.78 mg/L), 48 h) was 0.69 ± 0.022 and the Body length ([9]; 1.00 mM (235.33 mg/L), 24 h) was 0.66 ± 0.018. The Body length ([9]; 1.00 mM (235.33 mg/L), 48 h) was 0.58 ± 0.018 and the “Teratogenicity compared to VPA” value ([9]; larvae length as morphological indicator) was “lower teratogenicity; also recorded: lower teratogenic”.
For `CCCC(CCC)C(=O)O` [VPA, valproic acid], the “Major deregulated / most impacted metabolic pathways” value [2] was “alanine, aspartate, and glutamate metabolism”, the “Ceramide and glycerophosphoinositol clusters, abundance of metabolites” value ([4]; LC10, sustained up to 48 h) was “downregulates” and the “Lipid abundance (glycerophospholipid subclasses, linoleic acid and derivatives)” value ([4]; especially LC1, 48 h) was “increases”. The “C2-C6 acylcarnitines (fatty acid esters cluster)” value ([4]; lowest concentration (LC1)) was “positively impacts”, the “Abundance of amino acids and their derivatives” value ([4]; most metabolites of the cluster) was “upward trend” and the Lethality [10] was 100%. It also gave a Mortality % ([5]; 3 mM (499 mg/L), 24 h) of 1.19 ± 3.15%, a Mortality % ([5]; 3 mM (499 mg/L), 48 h) of 7.06 ± 3.61% and a Mortality % ([5]; 5.4 mM (897 mg/L), 24 h) of 1.83 ± 3.66%. The Mortality % ([5]; 5.4 mM (897 mg/L), 48 h) was 4.98 ± 4.86%, the Mortality % ([5]; 9.6 mM (1595 mg/L), 24 h) was 10.08 ± 8.85% and the Mortality % ([5]; 9.6 mM (1595 mg/L), 48 h) was 26.43 ± 8.52%. The Mortality % ([5]; 16.8 mM (2792 mg/L), 24 h) was 11.11 ± 11.85%, the Mortality % ([5]; 16.8 mM (2792 mg/L), 48 h) was 29.41 ± 11.96% and the Mortality % ([5]; 30 mM (4986 mg/L), 24 h) was 35.05 ± 12.82%. For the same molecule, the Mortality % ([5]; 30 mM (4986 mg/L), 48 h) was 62.42 ± 14.69 %, the Mortality % ([5]; 54 mM (8974 mg/L), 24 h) was 37.32 ± 15.84 % and the Mortality % ([5]; 54 mM (8974 mg/L), 48 h) was 82.22 ± 9.04 %. It also gave a Mortality % ([5]; 96 mM (15,954 mg/L), 24 h) of 70.18 ± 14.77 %, a Mortality % ([5]; 96 mM (15,954 mg/L), 48 h) of 96.35 ± 2.13 % and a Mortality % ([5]; 168 mM (27,920 mg/L), 24 h) of 98.85 ± 1.15 %. For the same molecule, the Mortality % ([5]; 168 mM (27,920 mg/L), 48 h) was 100 ± 0 %, the “LC1 (20% of the LC10)” value [5] was 1.79 mM and the “Concentration at which 100% lethality was achieved” value ([5]; 48 h) was “above 96 mM”. For the same molecule, the “LC10 (lethal concentration 10%)” value ([5]; 48 h) was 4.71 mM and 783.1 mg/L, the LC50 [6] was > 1000 µg/mL and the LC50 at 24 h [6] was 41.1 mM. The LC50 at 48 h [6] was 18.7 mM, the Body length ([9]; 3 mM (499 mg/L), 24 h) was 0.78 ± 0.008 and the Body length ([9]; 3 mM (499 mg/L), 48 h) was 0.8 ± 0.01. The Body length ([9]; 5.4 mM (897 mg/L), 24 h) was 0.74 ± 0.012, the Body length ([9]; 5.4 mM (897 mg/L), 48 h) was 0.77 ± 0.012 and the Body length ([9]; 9.6 mM (1595 mg/L), 24 h) was 0.69 ± 0.011. For the same molecule, the Body length ([9]; 9.6 mM (1595 mg/L), 48 h) was 0.68 ± 0.021, the Body length ([9]; 16.8 mM (2792 mg/L), 24 h) was 0.67 ± 0.009 and the Body length ([9]; 16.8 mM (2792 mg/L), 48 h) was 0.66 ± 0.017. The Body length ([9]; 30 mM (4986 mg/L), 24 h) was 0.67 ± 0.008, the Body length ([9]; 30 mM (4986 mg/L), 48 h) was 0.64 ± 0.013 and the Body length ([9]; 54 mM (8974 mg/L), 24 h) was 0.61 ± 0.015. The Body length ([9]; 54 mM (8974 mg/L), 48 h) was 0.57 ± 0.017, the Body length ([9]; 96 mM (15,954 mg/L), 24 h) was 0.56 ± 0.011 and the Body length ([9]; 96 mM (15,954 mg/L), 48 h) was 0.54 ± 0.01. The Body length ([9]; 168 mM (27,920 mg/L), 24 h) was 0.52 ± 0.014 and the Body length ([9]; 168 mM (27,920 mg/L), 48 h) was 0.5 ± 0.011.
